Compound activity as filed in PubChem.
Compounds with a hit are over-represented: about 2.3% of the library has one in this group of screens.
TRPC6 inh: inhibitors of mouse TRPC6 channel; B-score at 10 µM; 1.1% of 310,000 active; HEK293-TRPC6, membrane potential dye, ACh-evoked depolarization; stronger effect = lower value;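 active = B-score under library mean minus 3 SD, initial fluorescence not abnormally high, positive integrated signal ratio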;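 also: B-score derived from integrated fluorescence ratio over the kinetic read; more negative B-score means stronger inhibition of depolarization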
Target sequence (Q61143 whole entry, looked up): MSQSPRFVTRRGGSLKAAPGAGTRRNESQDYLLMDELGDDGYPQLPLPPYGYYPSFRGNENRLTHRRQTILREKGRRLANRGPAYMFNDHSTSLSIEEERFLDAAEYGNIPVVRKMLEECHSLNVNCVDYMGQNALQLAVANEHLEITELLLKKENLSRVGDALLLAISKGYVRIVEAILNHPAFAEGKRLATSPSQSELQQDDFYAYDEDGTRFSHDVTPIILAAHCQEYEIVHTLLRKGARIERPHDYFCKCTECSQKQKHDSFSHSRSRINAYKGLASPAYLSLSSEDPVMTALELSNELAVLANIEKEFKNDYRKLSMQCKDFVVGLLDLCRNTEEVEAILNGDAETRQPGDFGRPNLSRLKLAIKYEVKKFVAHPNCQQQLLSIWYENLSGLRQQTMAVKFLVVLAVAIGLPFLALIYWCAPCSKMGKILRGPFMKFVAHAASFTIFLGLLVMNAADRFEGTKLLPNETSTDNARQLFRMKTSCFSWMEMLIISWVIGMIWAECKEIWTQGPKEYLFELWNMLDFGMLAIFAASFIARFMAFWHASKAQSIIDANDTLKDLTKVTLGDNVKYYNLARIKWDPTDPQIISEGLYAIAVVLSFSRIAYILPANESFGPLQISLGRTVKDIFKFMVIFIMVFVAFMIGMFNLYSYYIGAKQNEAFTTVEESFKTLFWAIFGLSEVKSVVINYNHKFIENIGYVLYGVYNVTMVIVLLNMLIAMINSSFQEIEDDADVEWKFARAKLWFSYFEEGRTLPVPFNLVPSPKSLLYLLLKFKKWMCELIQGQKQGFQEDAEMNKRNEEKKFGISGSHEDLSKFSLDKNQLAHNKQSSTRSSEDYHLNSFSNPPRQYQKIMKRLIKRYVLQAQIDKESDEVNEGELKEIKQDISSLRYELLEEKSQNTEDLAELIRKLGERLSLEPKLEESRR
TRPC6 activator: activates the mouse TRPC6 cation channel | Q61143 | HEK293-TRPC6 membrane potential dye fluorescence; stronger effect = higher value | B-score at 10 µM | 0.13% of 310,000 active | AID 2550;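 active = B-score of the integrated fluorescence ratio above library mean plus 3 SD, and starting fluorescence ratio within library mean plus 5 SD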;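 also: higher score means more depolarization so channel activation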
TRPC4 act: TRPC4 (mouse) channel activation; HEK293 TRPC4beta/mu-opioid, Fluo4 calcium fluorescence; stronger effect = higher value; 0.49% of 310,000 active; AID 2237; B-score at 10 µM;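 active = B-score above 5 SD of library B-scores, and initial fluorescence ratio not above library mean plus 5 SD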;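 also: positive B-score marks a calcium rise read as TRPC4 activation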
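Test system: HEK293 cells stably co-expressing mouse TRPC4beta and mu-opioid receptor | Schedule: Fluo4 dye loading 45 min at room temperature, 110 s recording | Measured by: Kinetic Fluo4 calcium fluorescence, 5 s baseline at 1 Hz | Evaluation: B score of integrated ratio | Controls: Buffer (low) and maximal DAMGO (high)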
TRPC4 inh: blocks the mouse TRPC4 cation channel. Q9QUQ5. HEK293 TRPC4beta/mu-opioid, DAMGO-evoked Fluo4 calcium flux; stronger effect = lower value. B-score at 10 µM. 0.39% of 300,000 active;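 active = B-score over 3 SD under the library average, no early fluorescence shift, positive overall ratio signal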
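Assay system: TRPC4beta/mu-opioid receptor HEK293 cell line; compound dosing: single concentration per test compound; detection: Fluo4 Ca2+ flux fluorescence; evaluation: per-well B score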
TRPC4 potent: allosteric potentiators of mouse TRPC4 channel; Q9QUQ5; HEK293 TRPC4beta/mu-opioid, DAMGO EC20, Fluo-4 Ca2+ flux; stronger effect = higher value; B-score at 10 µM; 0.42% of 310,000 active;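 active = B-score of calcium response area above 5 SD of library B-scores, with initial fluorescence ratio within 5 SD of library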;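 also: B-score of integrated fluorescence ratio over time as area under calcium response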
Starred values were filed as active, the others as inactive; i = inactive; . = not tested or not shown.

SMILES	TRPC6 inh	TRPC6 activator	TRPC4 act	TRPC4 inh	TRPC4 potent
COc1ccc(C(CNC(=O)CSc2ccccc2C)N(C)C)cc1 (configuration not stated)	i	i	116*	i	i
O=[N+]([O-])c1cccc(CNC2CCCCCC2)c1	i	i	i	i	i
Cc1ccc(-n2cc(CNCCc3ncc(C)[nH]3)c(-c3ccc(F)cc3)n2)cc1	i	i	133*	i	i
CCCc1ncc(C(O)(c2ccccc2)c2ccc(C)cc2)n1C (configuration not stated)	i	i	i	i	i
c1cnn(-c2cncc(-n3cccn3)n2)c1	i	i	i	i	i
Cc1cc(NC(=O)CSc2ccc(-c3ccc(F)cc3)nn2)no1	i	i	i	.	i
Cc1ccc(Nc2n[nH]c(C)c2[N+](=O)[O-])cc1	i	i	i	i	i
CCOC(=O)c1[nH]ncc1CN1CCC(Cc2ccccc2)(C(=O)OCC)CC1	i	i	i	i	i
NC(=O)c1nsc(C(=O)N(Cc2ccc(F)cc2)C(C(=O)NCC2CCCO2)c2ccc(O)cc2)c1N (configuration not stated)	i	i	i	-10*	i
CC1(C)Cc2c(sc3nc(=S)[nH]c(N)c23)CO1	i	i	i	i	i
Cc1ccc(NC2CCCN(C(=O)c3cccc(-c4ncc[nH]4)c3)C2)cc1C (configuration not stated)	i	i	i	i	i
COc1ccc(Cn2c(=O)[nH]c3cc(C(=O)N4CCN(c5ccc(C(C)=O)cc5)CC4)ccc3c2=O)cc1	i	i	i	i	i
CN1CCN(CC(=O)N2c3ccccc3Sc3ccccc32)CC1	i	i	i	i	i
N#CC(C#N)=c1ccc2c(c1)N1C3=C(CCCC3)CC3CCCCC31N=2 (configuration not stated)	-8.5*	i	i	i	i
Cc1ccc(C(=O)NNC(=O)c2cccc(C)c2)cc1	i	i	i	i	i
CN(C)c1ccc(CNCc2cccnc2)cc1	i	i	i	i	i
CCOC(=O)C1CCN(CC(O)COc2ccc(C(C)(C)C)cc2)CC1 (configuration not stated)	i	i	i	-6*	i
Cc1c(C(=O)N2CCCC2)oc2c1-c1nn(CC(=O)NCCCN3CCCCC3C)cc1CC2 (configuration not stated)	i	i	i	i	i
CCCCNC(=O)NC1(C(F)(F)F)Oc2ccccc2O1	i	i	i	i	i
COc1ccc(NC(=O)CN(C)C(=O)c2ccccc2Sc2ncnc3sc(C)c(C)c23)cc1	i	i	i	i	i
CCOc1ccc(N=CNc2ccc(OCC)cc2)cc1	i	i	i	i	15*
CCn1c(=O)c2sccc2n2c(CCCC(=O)NC3CCN(Cc4ccccc4)CC3)nnc12	i	i	i	i	14*
COC(=O)Cc1nc(Nc2ccccc2)sc1C	i	i	i	i	i
CCc1cccc(CC)c1NC(=O)CN1CCc2cc(OC)c(OC)cc2C1	i	i	i	i	i
O=C(CCN1c2ccccc2Sc2ccccc21)OCc1nnc(-c2ccccc2)o1	i	i	i	i	12*
SMILES	TRPC6 inh	TRPC6 activator	TRPC4 act	TRPC4 inh	TRPC4 potent
Cc1cc(C)n(CC(=O)NC2CCCN(Cc3ccc(Cl)cc3)C2)n1 (configuration not stated)	i	i	50*	i	i
CCCCc1ccc(NC(=O)CSc2nnc(C)c(=O)n2N)cc1	i	i	i	i	24*
N=c1c(C(=O)NCC2CCCO2)cc2c(=O)n3ccccc3nc2n1Cc1ccc(Cl)cc1 (configuration not stated)	i	i	i	i	29*
CCOc1ccc(C(=O)c2cnc3ccccc3c2N2CCN(CC)CC2)cc1	i	i	i	-5*	i
Cc1cc(Br)ccc1OCCCCNCCO	i	i	i	i	10*
COc1ccc(C(=O)Nc2ccccc2C(=O)N/N=C/c2ccccn2)cc1OC	i	i	i	i	i
O=C(O)c1nn(CC(=O)N2CCN(c3ncc(C(F)(F)F)cc3Cl)CC2)c(=O)c2ccccc12	i	i	i	i	15*
COc1ccc2[nH]c(=O)c(CN(C(=O)c3ccco3)C3CCCCC3)cc2c1	i	i	i	i	10*
COc1ccccc1CCC(=O)Nc1cccc(S(=O)(=O)N2CCCC2)c1	i	i	i	i	i
Cc1ccc(OCC(=O)N(C)CCc2ccccn2)cc1	i	i	89*	i	i
OCCNc1nc(-c2ccccc2)nc2ccccc12	i	i	i	i	i
CCn1nc(C)c(CN2CCCC(CO)(Cc3cccc(Cl)c3)C2)c1C (configuration not stated)	i	i	i	-6*	i
Cc1cc(NCc2ccccc2)nc(N2CCOCC2)n1	i	i	i	-6*	i
c1ccc2nc3ccccc3nc2c1	i	i	i	i	i
CCn1c(N2CCN(C(=S)NC)CC2)nc2ccccc21	i	i	68*	i	i
COc1ccc(CSC(=N)N)cc1[N+](=O)[O-]	i	i	53*	i	i
O=C(NCCn1cccn1)c1ccc(OC2CCN(CCc3ccccc3)CC2)cc1	i	i	66*	i	i
O=C1C=C(O)CC(c2ccc(Cl)cc2)C1 (configuration not stated)	i	i	i	i	i
Fc1cccc(Nc2c3c(nc4ccccc24)CCC3)c1	i	i	i	-7*	i
CCn1c(=O)cc(OCC(=O)NCCCN2CC(C)CC(C)C2)c2ccccc21 (configuration not stated)	i	i	90*	i	i
CC(C)CCNC(=O)CCC(=O)NNc1nc2ccccc2c2nc(-c3ccccc3)nn12	i	i	i	i	23*
